In ChEMBL document CHEMBL1125566, “N-methylcarbamate derivatives of ellipticine and olivacine with cytotoxic activity against four human lung cancer cell lines” (J Med Chem, 1992):

How the values were obtained:
Assay type in all cases: functional, cell-based
NCI-H417 [1] = experiment: Compound was evaluated for inhibitory activity against N 417 human lung cancer cell line
Method in brief: (§1)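 SCLC floating cultures, grown in RPMI 1640 at 37 °C under 5% CO2, disaggregated by gentle pipetting, collected by sedimentation, and plated at 8000 cells/well. Drug (DMSO, then BSA and phosphate buffer dilutions) applied for 1 h, then centrifuged and washed twice with RPMI 1640. After 4 days at 37 °C, MTT was added for 4 h and formazan in DMSO read at 540 nm. IC50 is 50% growth inhibition.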

NCI-H358 [2] = experiment: Compound was evaluated for inhibitory activity against H 358 human lung cancer cell line
Method in brief: (§2)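 Non-SCLC adherent cells, grown in RPMI 1640 at 37 °C under 5% CO2, trypsinized, resuspended in RPMI-1640/2% FBS, and plated at 2500 cells/well. Drug (DMSO, then BSA and phosphate buffer dilutions) applied for 1 h, then centrifuged and washed twice. Cells were kept 4 days at 37 °C, given MTT for 4 h, formazan dissolved in DMSO, and read at 540 nm. IC50 is the concentration giving 50% growth inhibition.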

NCI-H460 [3] = experiment: Compound was evaluated for inhibitory activity against H 460 human lung cancer cell line; method in brief: as §2
NCI-H69 [4] = experiment: Compound was evaluated for inhibitory activity against H69 human lung cancer cell line; method in brief: as §1
NCI-H69 [5] = experiment: Cytotoxicity against H69 human lung cancer cell line; method in brief: as §1
NCI-H460 [6] = experiment: Cytotoxicity against H 460 human lung cancer cell line; method in brief: as §2
NCI-H358 [7] = experiment: Cytotoxicity against H 358 human lung cancer cell line; method in brief: as §2
NCI-H417 [8] = experiment: Cytotoxicity against N 417 human lung cancer cell line; method in brief: as §1

IC50 (NCI-H417 [1]) | IC50 (NCI-H358 [2]) | IC50 (NCI-H460 [3]) | IC50 (NCI-H69 [4]) | Compound | IC50 (NCI-H69 [5]) | IC50 (NCI-H460 [6]) | IC50 (NCI-H358 [7]) | IC50 (NCI-H417 [8])
230 nM | 620 nM | 230 nM | 870 nM | COc1cccc2c1C(=O)c1c(O)c3c(c(O)c1C2=O)C[C@@](O)(C(=O)CO)C[C@@H]3O[C@H]1C[C@H](N)[C@H](O)[C@H](C)O1 [DOXORUBICIN] |  |  |  | 
1800 nM | 2100 nM | 2100 nM | 1200 nM | COc1ccc2[nH]c3c(C)c4ccnc(C)c4cc3c2c1 |  |  |  | 
 |  |  |  | COc1ccc2[nH]c3c(C)c4ccnc(COC(C)=O)c4cc3c2c1 | 1400 nM | 1700 nM | 2000 nM | 2800 nM
3400 nM | 2300 nM | 1800 nM | 1700 nM | Cc1nccc2c(C)c3[nH]c4ccccc4c3cc12 |  |  |  | 
 |  |  |  | CNC(=O)OCc1c2ccncc2c(C)c2c1[nH]c1ccccc12 | 860 nM | 170 nM | 190 nM | 330 nM
 |  |  |  | Cc1c2cnccc2c(CO)c2[nH]c3ccc(O)cc3c12 | 1600 nM | 950 nM | 1500 nM | 1800 nM
900 nM | 1500 nM | 1800 nM | 1800 nM | COc1ccc2[nH]c3c(C)c4ccnc(C=O)c4cc3c2c1 |  |  |  | 
 |  |  |  | COc1ccc2[nH]c3c(C)c4ccnc(CO)c4cc3c2c1 | 1300 nM | 1900 nM | 1300 nM | 1300 nM
> 48000 nM | > 48000 nM | > 48000 nM | > 48000 nM | Cc1c2cc[n+](C)cc2c(C)c2c1[nH]c1ccc(O)cc12 [ELLIPTINIUM] |  |  |  | 
 |  |  |  | Cc1c2ccncc2c(C)c2c1[nH]c1ccc(O)cc12 | 1700 nM | 2800 nM | 5800 nM | 3500 nM
 |  |  |  | CNC(=O)OCc1c2cnccc2c(C)c2[nH]c3ccc(OC)cc3c12 | 170 nM | 20 nM | 90 nM | 40 nM
 |  |  |  | CNC(=O)OCc1c2ccncc2c(C)c2c1[nH]c1ccc(OC)cc12 | 220 nM | 60 nM | 100 nM | 90 nM
 |  |  |  | CNC(=O)OCc1nccc2c(C)c3[nH]c4ccc(OC)cc4c3cc12 | 140 nM | 70 nM | 110 nM | 100 nM

Compound | IC50 (NCI-H417 [1]) | IC50 (NCI-H358 [2]) | IC50 (NCI-H460 [3]) | IC50 (NCI-H69 [4]) | IC50 (NCI-H69 [5]) | IC50 (NCI-H460 [6]) | IC50 (NCI-H358 [7]) | IC50 (NCI-H417 [8])
Cc1c2ccncc2c(C)c2c1[nH]c1ccccc12 [ELLIPTECINE] | 870 nM | 200 nM | 510 nM | 1800 nM |  |  |  | 
